Publication PMC3219927 (Nature medicine, 2011)
Ends that are not written are not given here.

What was measured:
[1] = system: meningeal blood flow (dura mater); assay: Laser Doppler flowmetry of meningeal blood flow; format: in vivo, rat
[2] = system: ddC-induced tactile hypersensitivity; assay: ddC-induced neuropathic pain, paw withdrawal threshold; format: in vivo, rat; details: single ddC injection
formalin-induced edema = assay: Formalin-induced paw edema; format: in vivo, rat; details: formalin 2.5%, compared to saline; 1 h after injection
neurons [3] = details: not told
[4] = system: interaction between CRMP-2 and Ct-dis of CaV2.2; assay: In vitro binding; details: Ct-dis-GST, peptide 10 μM
Procedure, shortened: (§1)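 GST fusions of the CaV2.2 loop 1 (L1) or distal C-terminus (Ct-dis) incubated in vitro with CRMP-2 alongside test peptide or scrambled control peptide, each at 10 μM. CRMP-2 retained on the fusion proteins was detected by immunoblot with a CRMP-2 antibody.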

[5] = system: interaction between CRMP-2 and L1 of CaV2.2; assay: In vitro binding; details: L1-GST, peptide 10 μM
Procedure, shortened: as §1

hippocampal neurons = assay: Depolarization-induced calcium influx, hippocampal neurons; format: cell-based; details: plasmid expression
CaV2.2 = CaV2.2 surface localisation; format: cell-based; details: CAD neuronal cell line, co-expression of CaV2.2 with CBD3 (fused to GFP)
N-type Ca^2+ channels = format: cell-based; details: DRGs, Fura-2 imaging
[6] = system: dorsal root ganglion (DRG) neurons; assay: Depolarization-induced calcium influx, DRG neurons; format: cell-based; details: plasmid expression
neurons [7] = assay: Cell permeation / entry into neurons; details: in vitro, ex vivo and in vivo
[8] = system: distal C-terminus (Ct-dis) of CaV2.2; assay: Surface plasmon resonance, immobilized Ct-dis; format: binding; details: 1/3/5 μM; dissociation monitored for 4 min
Procedure, shortened: (§2)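 Test peptide or scrambled control peptide injected at 1, 3 and 5 μM over immobilized CaV2.2 L1 or Ct-dis. Binding was recorded as sensorgrams in resonance units, with dissociation followed for 4 min.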

[9] = system: cytosolic loop 1 (L1) of CaV2.2; assay: Surface plasmon resonance, immobilized L1; format: binding; details: 1/3/5 μM; dissociation monitored for 4 min
Procedure, shortened: as §2

[10] = system: interaction between tubulin and CRMP-2; assay: Co-immunoprecipitation with CRMP-2 antibody from spinal cord lysates, tubulin; format: binding

## COc1cc(CNC(=O)CCCC/C=C/C(C)C)ccc1O [Capsaicin, capsaicin]
[1]; nasally administered capsaicin, 100 nM
  Meningeal blood flow response to capsaicin alone: rapid and robust increase in meningeal blood flow

## Nc1ccn([C@H]2CC[C@@H](CO)O2)c(=O)n1 [ddC, 2',3'-dideoxycytidine]
[2]
  PWT after ddC: exhibited a decrease in PWT

## Formalin
formalin-induced edema
  Change in paw thickness: 4 fold

## CBD3 (ARSRLAELRGVPRGL)
Neurons [3]
  Cell permeability / entry into neurons: not cell permeant
[4]
  Ability of Ct-dis to pull down CRMP-2: dramatic reduction in ability of L1 or Ct-dis proteins to pull down CRMP-2
[5]
  Ability of L1 to pull down CRMP-2: dramatic reduction in ability of L1 or Ct-dis proteins to pull down CRMP-2
Hippocampal neurons
  Depolarization-induced calcium influx: reduced depolarization-induced calcium influx
CaV2.2
  CaV2.2 localisation on co-expression: almost complete retention of the channel in cytoplasmic aggregates
N-type Ca^2+ channels
  K+-evoked Ca2+ influx, channel selectivity: reduced K^+-evoked Ca^2+ influx selectively through N-type Ca^2+ channels
[6]
  Depolarization-induced calcium influx: reduced depolarization-induced calcium influx
Neurons [7]
  Passage into cells, time: conjugation of CBD3 to HIV-1 TAT facilitated its passage into cells in vitro, ex vivo and in vivo within minutes
[8]
  Binding to immobilized Ct-dis: bound to immobilized L1 and Ct-dis proteins
[9]
  Binding to immobilized L1: bound to immobilized L1 and Ct-dis proteins
[10]
  Effect on interaction between tubulin and CRMP-2: did not affect the interaction between tubulin and CRMP-2

## CGRP8-37: CGRP antagonist (VTHRLAGLLSRSGGVVKNNFVPTNVGSKAF; ends and bridges not checked; UniProt P06881 90-119, looked up, fragment)
[1]; prior dural administration of CGRP antagonist
  Dependence of capsaicin-induced blood flow changes on CGRP: could be blocked by prior dural administration of the CGRP antagonist, CGRP8-37
